Experimental data from article PMC9827282 (RSC Advances, 2023).
Like-named read-outs stand apart in the source and are kept apart here.

Tests used:
[1] = biological target: T1, XO (isolated from bovine milk) (Bos taurus, UniProt P80457); assay: XO inhibition assay; format: biochemical
[2] = biological target: T1, XO (isolated from bovine milk); assay: Enzyme kinetic studies; format: biochemical
Summary of the method: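 Bovine milk XO. Reversibility: xanthine held at 0.25 mM, XO varied 0.03–0.15 U mL−1 (five levels), test compound at 0, 10, 20 and 30 μM, velocity plotted against [XO]. Inhibition type: XO 0.025 U mL−1, xanthine 0.0625–0.1875 mM, same compound levels. Lineweaver–Burk double-reciprocal analysis, with linear secondary replots of slope and Y-intercept against [compound].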

[3] = biological target: T1, XO (isolated from bovine milk); assay: Fluorescence titrations; format: binding; conditions: for Kd: binding constant K
Summary of the method: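 Intrinsic fluorescence of bovine milk XO (0.16 U mL−1) titrated with test compound at 0–26.7 μM, at 298, 304 and 310 K. Excitation 280 nm, emission 300–500 nm, slit 5.0 nm. Mixtures equilibrated 30 min before reading. Compound-only control at each concentration; PBS blank for background correction. Final DMSO below 1%.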

[4] = biological target: T1, XO (isolated from bovine milk); assay: Fourier translation infrared spectroscopy, secondary structure of XO; conditions: XO 0.5 U mL^−1 with AUR
Summary of the method: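 FT-IR of bovine milk XO (0.5 U mL−1), alone and with test compound (200 μM), at room temperature. Spectra collected over 1800–1400 cm−1 at 4 cm−1 resolution, 128 scans co-added, background subtracted. Secondary-structure fractions quantified by split-peak fitting of the amide I band (1600–1700 cm−1).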

XO = conditions: cited from earlier work
[5] = 298, 304 and 310 K (taken as constant)

T1 sequence (P80457 whole entry): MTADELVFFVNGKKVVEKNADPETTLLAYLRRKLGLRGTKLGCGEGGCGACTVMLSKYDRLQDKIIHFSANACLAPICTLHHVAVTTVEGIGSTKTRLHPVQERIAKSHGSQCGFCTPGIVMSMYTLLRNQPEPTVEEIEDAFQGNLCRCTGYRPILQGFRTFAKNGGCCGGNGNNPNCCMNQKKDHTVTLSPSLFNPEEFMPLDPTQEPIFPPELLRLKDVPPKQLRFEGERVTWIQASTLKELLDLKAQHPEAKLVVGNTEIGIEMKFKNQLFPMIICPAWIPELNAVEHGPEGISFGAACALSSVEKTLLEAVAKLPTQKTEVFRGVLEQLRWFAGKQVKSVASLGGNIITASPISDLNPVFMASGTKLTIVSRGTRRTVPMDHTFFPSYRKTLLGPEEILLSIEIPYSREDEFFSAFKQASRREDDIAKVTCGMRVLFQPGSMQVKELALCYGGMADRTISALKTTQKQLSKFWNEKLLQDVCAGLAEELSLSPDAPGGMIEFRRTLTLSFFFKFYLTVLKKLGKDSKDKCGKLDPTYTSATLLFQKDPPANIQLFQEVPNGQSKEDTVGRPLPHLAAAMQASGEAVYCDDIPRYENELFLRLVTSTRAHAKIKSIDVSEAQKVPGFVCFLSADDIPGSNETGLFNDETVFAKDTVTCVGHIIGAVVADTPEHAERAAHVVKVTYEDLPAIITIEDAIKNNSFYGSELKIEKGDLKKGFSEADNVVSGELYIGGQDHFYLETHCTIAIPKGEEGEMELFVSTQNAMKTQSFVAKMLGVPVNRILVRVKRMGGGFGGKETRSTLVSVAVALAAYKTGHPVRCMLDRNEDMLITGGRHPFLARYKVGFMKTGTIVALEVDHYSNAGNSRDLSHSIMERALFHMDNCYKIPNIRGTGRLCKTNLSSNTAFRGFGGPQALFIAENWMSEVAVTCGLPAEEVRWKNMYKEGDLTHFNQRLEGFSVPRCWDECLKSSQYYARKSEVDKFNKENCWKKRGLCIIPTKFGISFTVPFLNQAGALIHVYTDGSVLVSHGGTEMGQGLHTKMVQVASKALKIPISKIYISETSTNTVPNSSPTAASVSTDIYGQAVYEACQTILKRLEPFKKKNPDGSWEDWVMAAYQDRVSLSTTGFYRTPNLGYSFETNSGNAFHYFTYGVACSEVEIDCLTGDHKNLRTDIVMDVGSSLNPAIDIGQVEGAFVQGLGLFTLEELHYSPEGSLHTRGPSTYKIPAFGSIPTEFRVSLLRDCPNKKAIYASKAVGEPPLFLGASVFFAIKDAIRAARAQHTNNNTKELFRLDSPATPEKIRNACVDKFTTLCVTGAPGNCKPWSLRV

Question: For `O=C1/C(=C/c2ccc(O)c(O)c2)Oc2cc(O)cc(O)c21` [AUR, Aureusidin], which IC50 [1] is on record?
Answer: 7.62 ± 0.401 µM

Question: And the Ki [2]?
Answer: 1.8 µM

Question: And the “ratio (α) of Kis to Ki” value [2]?
Answer: 0.31

Question: What about the inhibition type ([2]; Lineweaver–Burk plot, XO 0.025 U mL^−1, AUR 0–30 μM) of the same molecule?
Answer: mixed-type (competitive and noncompetitive)

Question: What about the “uncompetitive inhibition constant (Kis)” value ([2]; binding to XO–xanthine complex) of the same molecule?
Answer: 0.56 µM

Question: What about the inhibition reversibility ([2]; plots of v vs [XO], AUR 0–30 μM, xanthine 0.25 mM) of the same molecule?
Answer: reversible

Question: What about the fluorescence quenching mechanism [3] of the same molecule?
Answer: static quenching process

Question: And the ΔH [3, 5]?
Answer: 12.97 kJ/mol

Question: What about the ΔS [3, 5] of the same molecule?
Answer: 121.95 J mol^−1 K^−1

Question: What about the “lg K” value ([3]; 298 K) of the same molecule?
Answer: 4.096

Question: And the “number of binding sites n” value ([3]; 298 K)?
Answer: 0.977

Question: What about the “quenching constant Ksv” value ([3]; 298 K) of the same molecule?
Answer: 16190 L/mol

Question: What about the “lg K” value ([3]; 304 K) of the same molecule?
Answer: 4.155

Question: What about the “number of binding sites n” value ([3]; 304 K) of the same molecule?
Answer: 0.993

Question: And the “quenching constant Ksv” value ([3]; 304 K)?
Answer: 15450 L/mol

Question: What about the ΔG ([3]; 304 K) of the same molecule?
Answer: -37.06 kJ/mol

Question: And the “lg K” value ([3]; 310 K)?
Answer: 4.184

Question: And the “number of binding sites n” value ([3]; 310 K)?
Answer: 1.006

Question: What about the “quenching constant Ksv” value ([3]; 310 K) of the same molecule?
Answer: 14370 L/mol

Question: What about the ΔG ([3]; 310 K) of the same molecule?
Answer: -37.79 kJ/mol

Question: And the Kd ([3]; 298 K)?
Answer: 80.2 µM

Question: And the Kd ([3]; 304 K)?
Answer: 70 µM

Question: What about the Kd ([3]; 310 K) of the same molecule?
Answer: 65.4 µM

Question: And the “β-Sheet content of XO” value ([4]; free XO 17.50)?
Answer: 12.07%

Question: What about the “β-Turn content of XO” value ([4]; free XO 40.37) of the same molecule?
Answer: 23.31%

Question: What about the “α-Helix and random structure content of XO” value ([4]; free XO 42.13) of the same molecule?
Answer: 64.62%

Question: What does the source list for `O=c1c(O)c(-c2ccc(O)c(O)c2)oc2cc(O)cc(O)c12` [Quercetin, quercetin]?
Answer: inhibition type (XO): mixed-type; IC50 (XO; ref 18 (Zhang et al.)): 2.74 ± 0.04 µM

Question: For `O=C1/C(=C/c2ccc(O)c(O)c2)Oc2cc(O)ccc21` [sulfuretin], which IC50 (XO; ref 24 (Muzychka et al.)) is on record?
Answer: 3.1 ± 0.38 µM
